Reference: paper PMC4462344 (Cancer Science, 2014)
Where “and” joins values, the source holds several entries; their conditions need not be identical. Equal entries are not always repeated. Marks after values point to notes of the source that are not given here.

Legend:
Format in all cases: in vivo, Japanese CRPC patients
[1] = Plasma abiraterone acetate and abiraterone pharmacokinetics
Outline: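 Venous blood was drawn at predose and 0.5–12 h after dosing on cycle 1 days 1, 7 and 15 (monotherapy days 1–7; prednisone 5 mg twice daily from day 8), plus 24-h and trough samples. Samples were taken on NaF, spun at 1300 g and 4°C for 10 min, and stored at −20°C. Assay was validated LC/MS/MS (LLOQ 0.220 ng/mL). Cmax, tmax and AUC24 came from non-compartmental analysis.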

[2] = test system: corticosterone; assay: Pharmacodynamics: serum corticosterone concentration
Outline: (§1)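 Serum corticosterone, 11-deoxycorticosterone, testosterone and DHEA-S were measured at baseline and on days 2 and 8 of cycle 1. Abiraterone acetate was given orally once daily after an overnight fast, with no food for ≥1 h after dosing. It was given alone days 1–7, then with prednisone 5 mg twice daily. Results are summarised as change from baseline.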

[3] = test system: 11-deoxycorticosterone; assay: Pharmacodynamics: serum 11-deoxycorticosterone concentration
Outline: as §1

[4] = test system: testosterone; assay: Pharmacodynamics: serum testosterone concentration
Outline: as §1

[5] = test system: dehydroepiandrosterone sulfate (DHEA-S); assay: Pharmacodynamics: serum DHEA-S concentration
Outline: as §1

[6] = test system: prostate-specific antigen (PSA); assay: Efficacy: PSA response; conditions: for patients who achieved ≥50% PSA decline from baseline at one or more evaluation time points: entire treatment period; for mean percentage change from baseline in PSA levels: week 12
Outline: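 Oral abiraterone acetate given once daily in 28-day cycles to chemotherapy-naïve patients on continued LHRH agonist or post-orchiectomy: monotherapy days 1–7 of cycle 1, then with prednisone 5 mg twice daily. PSA measured at screening and day 1 of each cycle. Response was a ≥50% fall from baseline confirmed to persist ≥4 weeks, per PCWG2.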

[7] = test system: castration-resistant prostate cancer; assay: Efficacy: objective tumor response by RECIST
Outline: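 Patients with measurable lesions were assessed for objective tumour response by RECIST. Dosing was once-daily oral abiraterone acetate (250, 500 or 1000 mg, the 1000 mg given 1 h premeal or 2 h postmeal) in 28-day cycles, with prednisone 5 mg twice daily added from cycle 1 day 8 onward.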

[8] = Cycle 1 Day 2, 1000 (+2 h) mg (n = 6)
[9] = Cycle 1 Day 2, 1000 (−1 h) mg (n = 6)
[10] = Cycle 1 Day 8, 1000 (+2 h) mg (n = 6)
[11] = Cycle 1 Day 8, 1000 (−1 h) mg (n = 6)

## CC(=O)O[C@H]1CC[C@@]2(C)C(=CC[C@@H]3[C@@H]2CC[C@]2(C)C(c4cccnc4)=CC[C@@H]32)C1 [Abiraterone acetate]
[1]; most plasma concentrations, all cohorts, LLOQ 0.220 ng/mL
  plasma AA concentrations: below the quantification limit
[2]; Cycle 1 Day 2, 250 mg (n = 9)
  Corticosterone, mean (SD) change from baseline: 1097.1 (687.41) ng/dL
[2]; Cycle 1 Day 2, 500 mg (n = 6)
  Corticosterone, mean (SD) change from baseline: 2914.8 (1543.83) ng/dL
[2]; [8]
  Corticosterone, mean (SD) change from baseline: 4227.3 (2814.68) ng/dL
[2]; [9]
  Corticosterone, mean (SD) change from baseline: 1957.2 (1008.74) ng/dL
[2]; Cycle 1 Day 8, 250 mg (n = 9)
  Corticosterone, mean (SD) change from baseline: 2015.2 (769.39) ng/dL
[2]; Cycle 1 Day 8, 500 mg (n = 6)
  Corticosterone, mean (SD) change from baseline: 4086.5 (2478.82) ng/dL
[2]; [10]
  Corticosterone, mean (SD) change from baseline: 6426.2 (2212.64) ng/dL
[2]; [11]
  Corticosterone, mean (SD) change from baseline: 5147.8 (1642.75) ng/dL
[3]; Cycle 1 Day 2, 250 mg (n = 8)
  11-deoxycorticosterone, mean (SD) change from baseline: 22.9 (10.13) ^† ng/dL
[3]; Cycle 1 Day 2, 500 mg (n = 6)
  11-deoxycorticosterone, mean (SD) change from baseline: 40.3 (16.79) ng/dL
[3]; [8]
  11-deoxycorticosterone, mean (SD) change from baseline: 45.7 (61.09) ng/dL
[3]; [9]
  11-deoxycorticosterone, mean (SD) change from baseline: 36.3 (17.22) ng/dL
[3]; Cycle 1 Day 8, 250 mg (n = 8)
  11-deoxycorticosterone, mean (SD) change from baseline: 45.9 (13.35) ^† ng/dL
[3]; Cycle 1 Day 8, 500 mg (n = 6)
  11-deoxycorticosterone, mean (SD) change from baseline: 78.8 (36.41) ng/dL
[3]; [10]
  11-deoxycorticosterone, mean (SD) change from baseline: 112.3 (65.15) ng/dL
[3]; [11]
  11-deoxycorticosterone, mean (SD) change from baseline: 79.2 (51.53) ng/dL
[4]; Cycle 1 Day 2, 250 mg (n = 9)
  Testosterone, mean (SD) change from baseline: −3.6 (3.64) ng/dL
[4]; Cycle 1 Day 2, 500 mg (n = 6)
  Testosterone, mean (SD) change from baseline: −4.8 (3.06) ng/dL
[4]; [8]
  Testosterone, mean (SD) change from baseline: −7.5 (1.87) ng/dL
[4]; [9]
  Testosterone, mean (SD) change from baseline: −8.0 (3.22) ng/dL
[4]; Cycle 1 Day 8, 250 mg (n = 9)
  Testosterone, mean (SD) change from baseline: −6.2 (4.06) ng/dL
[4]; Cycle 1 Day 8, 500 mg (n = 6)
  Testosterone, mean (SD) change from baseline: −8.2 (3.82) ng/dL
[4]; [10]
  Testosterone, mean (SD) change from baseline: −9.2 (2.32) ng/dL
[4]; [11]
  Testosterone, mean (SD) change from baseline: −10.8 (6.21) ng/dL
[4]; day 8 in cycle 1, 250-1000 mg
  mean change from baseline in testosterone levels, range over cohorts: -10.8 to -6.2 ng/dL
[5]; Cycle 1 Day 2, 250 mg (n = 9)
  DHEA-S, mean (SD) change from baseline: −19.1 (13.49) ug/dL
[5]; Cycle 1 Day 2, 500 mg (n = 6)
  DHEA-S, mean (SD) change from baseline: −28.3 (24.32) ug/dL
[5]; [8]
  DHEA-S, mean (SD) change from baseline: −53.3 (34.14) ug/dL
[5]; [9]
  DHEA-S, mean (SD) change from baseline: −59.7 (49.87) ug/dL
[5]; Cycle 1 Day 8, 250 mg (n = 9)
  DHEA-S, mean (SD) change from baseline: −35.7 (25.51) ug/dL
[5]; Cycle 1 Day 8, 500 mg (n = 6)
  DHEA-S, mean (SD) change from baseline: −38.5 (37.31) ug/dL
[5]; [10]
  DHEA-S, mean (SD) change from baseline: −76.8 (54.02) ug/dL
[5]; [11]
  DHEA-S, mean (SD) change from baseline: −95.3 (77.99) ug/dL
[6]; 250 mg cohort
  PSA response rate: 67%
[6]; 500 mg cohort, listed as AA
  PSA response rate: 50%
[6]; 1000 (+2 h) mg cohort, listed as AA
  PSA response rate: 83% and 83.3%
[6]; 1000 (−1 h) mg cohort, listed as AA
  PSA response rate: 67% and 66.7%
[6]; all cohorts
  patients with ≥50% PSA decline confirmed to be maintained for at least 4 weeks: 18/27
  patients who achieved ≥50% PSA decline from baseline at one or more evaluation time points: 20/27
[6]; all cohorts (N = 27), ≥50% decline maintained ≥4 weeks
  overall PSA response rate: 67%
[6]; each dose-group
  patients from each dose-group with ≥50% PSA reduction: At least 3 patients
[6]; 250 mg
  patients who achieved ≥50% PSA decline from baseline at one or more evaluation time points: 7 patients
  mean percentage change from baseline in PSA levels: −51.2%
[6]; 500 mg
  patients who achieved ≥50% PSA decline from baseline at one or more evaluation time points: 3 patients
  mean percentage change from baseline in PSA levels: −29.1%
[6]; 1000 (+2 h) mg
  patients who achieved ≥50% PSA decline from baseline at one or more evaluation time points: 5 patients
[6]; 1000 (−1 h) mg
  patients who achieved ≥50% PSA decline from baseline at one or more evaluation time points: 5 patients
[6]; 1000 mg (+2 h)
  mean percentage change from baseline in PSA levels: −37.6%
[6]; 1000 mg (−1 h)
  mean percentage change from baseline in PSA levels: −60.4%
[7]; 250 mg
  patients in whom the disease had progressed (RECIST): 1 patients
  patients with stable disease (RECIST): 1 patients
[7]; 500 mg
  patients with partial response (RECIST): 1 patients
  patients with stable disease (RECIST): 2 patients
[7]; 1000 (+2 h) mg
  patients in whom the disease had progressed (RECIST): 1 patients
[7]; 1000 (−1 h) mg
  patients with partial response (RECIST): 1 patients
  patients with stable disease (RECIST): 2 patients
[7]; all cohorts
  patients in whom the disease had progressed (RECIST): 2 patients
  patients with partial response (RECIST): 2 patients
  patients with stable disease (RECIST): 5 patients

## C[C@]12CC[C@H](O)CC1=CC[C@@H]1[C@@H]2CC[C@]2(C)C(c3cccnc3)=CC[C@@H]12 [abiraterone]
[1]; 1000 mg cohort, overall
  mean Cmax and AUC24 of abiraterone, 2 h postmeal versus 1 h premeal: 3.1–6.0 times
[1]; AA 1000 mg multiple doses
  abiraterone Cmax and AUC24, 2 h postmeal versus 1 h premeal: approximately threefold to sixfold
[1]; irrespective of dose
  accumulation index for AUC24 of abiraterone: 1.40–1.69
  accumulation index for Cmax of abiraterone: 1.31–1.74
[1]; regardless of dose
  time at which steady state of plasma abiraterone was reached: ≤ 7 days
